Assay results from paper PMC4496304 (Environmental science & technology, 2015).
Entries after “also recorded” stand apart in the source; their conditions may differ. Counter-ions that a name gives are not always drawn. Like-named read-outs stand apart in the source and are kept apart here. Marks after values point to notes of the source that are not given here.

Experiments:
[1] = type: in vivo, male Sprague-Dawley rats
In short: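 Single tail-vein injection in male rats (247 ± 8 g, 7-day acclimatization): 2 mM dosing solution in 5% (v/v) DMSO/sterile saline, 575 μg/kg; vehicle-injected controls. Killed by CO2 and cervical dislocation ~3 min, 1 h or 24 h post-dose (n = 6). Feces and intestinal contents came from rats held 24 h in metabolism cages. Tissues homogenized in 4 volumes water (liver: 20% acetonitrile). Analysis by negative-ion LC-ESI-MS/MS with internal standard.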

[2] = Stability of 4-PCB 11 sulfate in rat urine; type: in vitro ADME; details: 24 hours at 25 °C (experiments not shown)
human transthyretin = details: cited from earlier work
[3] = PCB 11 and its metabolites, rat, cited from earlier work
[4] = 3min, iv 575 μg/kg, assuming total dose 142 μg
[5] = 24 hours, iv 575 μg/kg, assuming total dose 142 μg
[6] = 1 hour, iv 575 μg/kg, assuming total dose 142 μg

## O=S(=O)(O)Oc1ccc(-c2cccc(Cl)c2)cc1Cl [4-PCB 11 sulfate, 3,3′-dichloro-4′-sulfooxy-biphenyl]
[1]; 1 hour, all samples examined
  Fraction of 4-PCB 11 sulfate not recoverable: about two thirds
[1]; after 24 hours of exposure
  4-PCB 11 sulfate concentrations in tissues and fluids examined: below the LOD
[1]; after one hour
  Observable 4-PCB 11 sulfate levels as fraction of the initial dose: about one third
[1]; bile collected during 1 hour after injection, bile duct-cannulated rats, iv
  4-PCB 11 sulfate in bile: 34 ± 3.9 µg
[1]; brain weight, exposed rats
  Fluid or Tissue (ml or g): brain, exposed animals: 1.69 ± 0.07 ml or g
[1]; [4]
  % of total dose in brain: 0.6 ± 0.2%
  % of total dose in kidneys: 8.7 ± 2.4%
  % of total dose in liver: 47 ± 15%
  % of total dose in lungs: 3.9 ± 1%
[1]; 3min, iv 575 μg/kg, rat
  4-PCB 11 sulfate in brain: 0.8 ± 0.3 µg
  4-PCB 11 sulfate in kidneys: 12 ± 3.4 µg
  4-PCB 11 sulfate in liver: 67 ± 21 µg
  4-PCB 11 sulfate in lungs: 5.6 ± 1.4 µg
[1]; 1 hour, iv 575 μg/kg, rat, detectable only in three samples
  4-PCB 11 sulfate in brain: 0.9 ± 0.9 ^c μg
[1]; [5]
  % of total dose in brain: 0%
  % of total dose in kidneys: 0%
  % of total dose in liver: 0%
  % of total dose in lungs: 0%
  % of total dose in serum: 0%
[1]; 24 hours, iv 575 μg/kg, rat
  4-PCB 11 sulfate in brain: < LOD
  4-PCB 11 sulfate in liver: < LOD
  4-PCB 11 sulfate in lungs: < LOD
  4-PCB 11 sulfate in serum: < LOD
[1]; feces, 24 hours, iv 575 μg/kg, assuming total dose 142 μg
  % of total dose in feces: 0%
[1]; feces, 24 hours, iv 575 μg/kg, rat
  4-PCB 11 sulfate in feces: did not contain detectable levels; also recorded: undetectable; also recorded: < LOD
[1]; intestinal contents, 24 hours, iv 575 μg/kg, assuming total dose 142 μg
  % of total dose in intestinal contents: 0%
[1]; intestinal contents, 24 hours, iv 575 μg/kg, rat
  4-PCB 11 sulfate in intestinal contents: did not contain detectable levels; also recorded: undetectable; also recorded: < LOD
[1]; kidneys weight, exposed rats
  Fluid or Tissue (ml or g): kidneys, exposed animals: 1.86 ± 0.16 ml or g
[1]; [6]
  % of total dose in kidneys: 1.1 ± 0.5%
  % of total dose in liver: 2 ± 1%
  % of total dose in lungs: 0.4 ± 0.4%
  % of total dose in serum: 2.1 ± 1.2%
[1]; 1 hour, iv 575 μg/kg, rat
  4-PCB 11 sulfate in kidneys: 1.6 ± 0.7 µg
  4-PCB 11 sulfate in liver: 2.9 ± 1.4 µg
  4-PCB 11 sulfate in lungs: 0.6 ± 0.6 µg
  4-PCB 11 sulfate in serum: 3.0 ± 1.6 µg
[1]; liver weight, exposed rats
  Fluid or Tissue (ml or g): liver, exposed animals: 10.6 ± 0.94 ml or g
[1]; lungs weight, exposed rats
  Fluid or Tissue (ml or g): lungs, exposed animals: 1.3 ± 0.18 ml or g
[1]; rat, iv
  Blood brain barrier crossing (detection in brain tissue): ability to cross the blood brain barrier
[1]; rat, iv 575 μg/kg
  Organ weights, exposed versus control animals: no significant differences
[1]; 3min, iv 575 μg/kg, assuming total dose 142 μg per animal
  % of total dose in serum: 35 ± 8.5%
[1]; 3min post-injection, iv 575 μg/kg, rat
  4-PCB 11 sulfate in serum: 50 ± 12 µg
[1]; urine, 24 hours collection, iv 575 μg/kg, assuming total dose 142 μg
  % of total dose in urine: 3.7 ± 1.8%
[1]; urine, 24 hours collection, iv 575 μg/kg, rat
  4-PCB 11 sulfate in urine: 5.3 ± 2.5 µg
[2]
  Stability in rat urine: stable
Human transthyretin
  Affinity for transthyretin (T4 binding sites): affinity comparable to the physiological ligand, thyroxine; also recorded: among the most potent ligands

## Clc1cccc(-c2cccc(Cl)c2)c1 [PCB 11, 3,3′-dichlorobiphenyl]
[3]; liver
  t1/2 clearance from liver: 2.1 h
[3]; lungs
  t1/2 clearance from lungs: 1.9 h
[3]; serum
  t1/2 clearance from serum: 1.8 h
